The text below walks through data of ChEMBL document CHEMBL1938381, “Design, synthesis, and structure-activity relationship studies of conformationally restricted mutilin 14-carbamates” (2012).

Type in all cases: functional
For experiment [1], the system named is Staphylococcus epidermidis. The experiment can be described thus: Ratio of Linezolid MIC to compound MIC for methicillin-susceptible Staphylococcus epidermidis.
Experiment [2] has as its system Staphylococcus epidermidis. The experiment can be described thus: Antibacterial activity against methicillin-resistant Staphylococcus epidermidis by agar microdilution method. An outline of the steps:
(§1)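 MIC by agar microdilution following NCCLS standard M7-A6 (2003), tested against clinical isolates: MRSA n = 6, MRSE n = 5, MSSA n = 5, MSSE n = 5; values given as a single MIC or a range across isolates.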

The subject of experiment [3] is Staphylococcus epidermidis. The experiment can be described thus: Antibacterial activity against methicillin-susceptible Staphylococcus epidermidis by agar microdilution method. In short, it runs like this:
as §1

Experiment [4] relates to Streptococcus pneumoniae. The experiment can be described thus: Ratio of Linezolid MIC to compound MIC for Streptococcus pneumoniae.
Experiment [5] relates to Staphylococcus aureus. The experiment can be described thus: Antibacterial activity against methicillin-susceptible Staphylococcus aureus by agar microdilution method. In short, it runs like this: as §1
In experiment [6] the test system is Staphylococcus aureus. The experiment can be described thus: Antibacterial activity against methicillin-resistant Staphylococcus aureus by agar microdilution method. In short, it runs like this: as §1
Experiment [7] deals with Staphylococcus aureus. The experiment can be described thus: Ratio of Linezolid MIC to compound MIC for methicillin-susceptible Staphylococcus aureus.
The test system of experiment [8] is Streptococcus pneumoniae. The experiment can be described thus: Antibacterial activity against Streptococcus pneumoniae by agar microdilution method. In short, it runs like this: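 MIC read by agar microdilution following NCCLS standard M7-A6 (2003), against a panel of 3 Streptococcus pneumoniae clinical isolates. Values in µg/mL, given as a range where the isolates differed.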

Converted amounts (≈) assume the structure as drawn.

What is called MIC is the smallest concentration in the dilution series that meets the test's criterion for growth inhibition. Read a low MIC as inhibition by little substance.

As for `C=C[C@]1(C)C[C@@H](OC(=O)N2Cc3ccc(NC(=O)[C@@H]4CCCN4)cc3C2=O)[C@]2(C)[C@H](C)CC[C@]3(CCC(=O)[C@H]32)[C@@H](C)[C@@H]1O.Cl`, the Ratio in experiment [1], in experiment [4] and in experiment [7] was 4 in each case. In addition, the MIC in experiment [2] is 0.25 µg/mL; in experiment [3], 0.25 µg/mL; in experiment [5], 0.25 µg/mL; in experiment [6] it was 0.25 µg/mL; in experiment [8], 0.5 µg/mL.

Turning to `C=C[C@]1(C)C[C@@H](OC(=O)N2CCc3cc(OC)c([N+](=O)[O-])cc3C2=O)[C@]2(C)[C@H](C)CC[C@]3(CCC(=O)[C@H]32)[C@@H](C)[C@@H]1O`, the Ratio in experiment [1], in experiment [4] and in experiment [7] was 4 in each case. Moreover, the MIC is 0.25 µg/mL (≈ 0.44 µM) in experiment [2]; 0.25 µg/mL (≈ 0.44 µM) in experiment [3]; 0.125 µg/mL (≈ 0.22 µM) in experiment [5]; 0.25 µg/mL (≈ 0.44 µM) in experiment [6]; 0.25 µg/mL (≈ 0.44 µM) in experiment [8].
